# Screens as filed in PubChem.
# The list is not random: actives were taken first. Their share in the collection is about 1.3%.
# G6PDH CS = L. mesenteroides G6PDH inhibition counter-screen | inhibition, % at 5 µM | Purified L. mesenteroides G6PDH, diaphorase/resazurin coupled fluorescence, 45 min | actives 0.12% (n = 200,000); in the data active = inhibition above about 50%
# Tb hexokinase = blocks Trypanosoma brucei hexokinase 1 activity; recombinant TbHK1, G6PDH-coupled NADH A340; inhibition, % at 10 µM; actives 0.11% (n = 220,000);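 active = inhibition of 50% or more in the single-dose primary screen; inactive = inhibition below 50%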
# HKDC1 inhibitor = inhibitors of human hexokinase HKDC1 | Q2TB90 | recombinant HKDC1, G6PDH/diaphorase resazurin coupled fluorescence | inhibition, % at 20 µM | actives 0.16% (n = 340,000) | AID 493160;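 active = inhibition above about 35% when tested at 20 µM, limit read from the data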;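 note: plate controls were DMSO wells with enzyme for no effect and DMSO wells lacking enzyme for full effect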
#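 Assay system: in-house recombinant HK5 (HKDC1) enzyme. Input: HKDC1 at 5 µg/mL. Medium: Tris pH 8.0 buffer with MgCl2, Tween-20, BSA, BME. Dosing: single 20 µM dose. Schedule: 90 min reaction incubation at room temperature, dark. Signal: resazurin-to-resorufin fluorescence via G6PDH and diaphorase coupling, 525/613 nm. Controls: DMSO-enzyme wells negative, buffer-substituted wells positive.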
# PfGluPho inh = PfG6PD (Plasmodium falciparum) enzyme inhibition | AID 504690 | inhibition, % at 20 µM | PfGluPho enzyme, NADPH resazurin-diaphorase fluorescence | actives 0.78% (n = 350,000);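 active = inhibition reaching at least a set limit at 20 µM in the primary screen, cut at about 59% in these data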;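 note: 0% = DMSO wells with substrate and 100% = DMSO wells lacking glucose-6-phosphate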
# Diaph inh CS = inhibits diaphorase or chemically oxidizes, flagging diaphorase assay artifacts; diaphorase resazurin-to-resorufin fluorescence, NADH, 16 min; bacterial (C. kluyveri) enzyme, not human; actives 0.69% (n = 190,000); inhibition, % at 20 µM;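 active = primary screen inhibition at 20 µM above a set limit, cut at about 50% in these data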;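 note: plate controls were DMSO with full reaction for no effect and wells lacking NADH for full effect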
#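 Assay system: diaphorase enzyme from Clostridium kluyveri; Input: enzyme working solution with 0.14 U/mL diaphorase; Timing: 16 min at room temperature; Technique: resorufin fluorescence, excitation 544 nm, emission 590 nm; Benchmarks: positive control minus NADH, DMSO neutral control.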
# PfG6PD confirm = PfG6PD inhibition, single-dose confirmed; shares compounds with PfGluPho inh; recombinant PfGluPho, NADPH-diaphorase-resazurin fluorescence; inhibition, % at 20 µM; actives 34% (n = 2,400);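 active = inhibition of at least 50% at 20 µM in any single replicate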;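 note: 0% = DMSO with substrate and 100% = DMSO lacking glucose-6-phosphate substrate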
# Diaph ctr 10uM = diaphorase inhibition or oxidation at 10 uM NADPH | inhibition, % at 20 µM | shares compounds with PfGluPho inh | AID 504862 | actives 39% (n = 820) | diaphorase-coupled resazurin reduction, fluorescence, NADPH 10 uM;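 active = average inhibition reaching 50% or more with the compound at 20 µM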;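 note: resorufin red fluorescence formed as diaphorase reduces resazurin using NADPH; 0% = DMSO with enzyme and 100% = DMSO without enzyme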
# Diaphorase 30uM = inhibits diaphorase or oxidizes, flagging false PfG6PD hits | AID 504863 | shares compounds with PfGluPho inh | inhibition, % at 20 µM | Diaphorase/resazurin coupled assay, resorufin fluorescence, 30 uM NADPH | actives 29% (n = 820);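 active = inhibition averaging 50% or more, tested at 20 µM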;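 note: 0% = DMSO with enzyme and 100% = DMSO wells lacking diaphorase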
# * marks the source's active call; other numbers are inactive results; . = no result shown.
SMILES,G6PDH CS,Tb hexokinase,HKDC1 inhibitor,PfGluPho inh,Diaph inh CS,PfG6PD confirm,others
COc1cc(N)c2ncccc2c1OC,.,.,6,70*,.,74*,Diaph ctr 10uM=22;Diaphorase 30uM=8
Cc1csc(NC(=O)c2cc3c(s2)CCCCC3)n1,3,-2,7,77*,0,10,
C[n+]1cccc2c(Br)ccc([O-])c21,.,-10,29,114*,.,17,
Cc1cc(C)c(C)c(Cn2c(CO)nc3ccccc32)c1C,5,7,-1,69*,22,36,
COc1cnn(-c2ccccc2)c(=O)c1SCc1ccc(Cl)cc1Cl,-3,-8,10,66*,29,-3,
Cc1ccc(S(=O)(=O)/N=C2\C=C(NS(=O)(=O)c3ccccc3)C(=O)c3ccccc32)c(C)c1,.,.,27,6,.,.,
CCn1c(/C=C/c2cc[n+](C)cc2)nc2ccccc21,.,.,-5,-4,.,.,
CCCc1nc2c(=O)n(C)c(=O)nc-2n(C)n1,56*,7,3,109*,46,103*,Diaph ctr 10uM=98*;Diaphorase 30uM=100*
O=C1/C(=C/c2cccnc2)CC/C1=C\c1cccnc1,-5,-40,6,11,3,.,
Cn1c2nc(=O)n(-c3ccccc3)c(=O)c-2nc2c1CCCC2,.,.,.,81*,.,49,
CCN1/C(=C2\SC(=S)N(Cc3ccccc3)C2=O)Sc2ccccc21,-18,8,-5,-19,8,.,
CC(C)(C)c1ccc(C(=O)Nc2ccc(F)cc2)s1,.,1,3,86*,.,7,
Cc1ccccc1OCC(=O)N/N=C/c1cccc(Oc2ccc([N+](=O)[O-])cc2[N+](=O)[O-])c1,-41,-4,11,127*,38,93*,Diaph ctr 10uM=87*;Diaphorase 30uM=71*
O=C(O)c1ccc(N=Nc2c(O)[nH]c3ccc(Br)cc23)cc1,.,.,7,26,.,.,
Cc1ccc2occ(CN3CCN(Cc4ccccc4)CC3)c(=O)c2c1,2,-3,.,.,-12,.,
COc1ccc2o/c(=N/NC(=O)c3cccs3)c(C(N)=O)cc2c1,9,-7,-1,0,19,.,
COc1ccc(N2C(=O)CC(Cc3ccccc3)C2=O)cc1 (centres undefined),0,3,-9,-1,14,.,
CCOc1ccccc1C1N(c2ccc(F)cc2)C(=O)C2CCCN21 (centres undefined),10,-2,0,0,6,.,
Cc1ccc(NC(=O)Cn2sc3nc(C)cc(C)c3c2=O)c(Cl)c1,.,17,3,100*,.,76*,Diaph ctr 10uM=-34;Diaphorase 30uM=-18
Cc1cc(C(=O)Nc2sc3c(c2C#N)CCC3)no1,-7,-15,-3,-5,16,.,
Oc1ccc(N2CCN(Cc3c(-c4ccccc4)nc4ccccn34)CC2)cc1,.,.,2,59*,.,-1,
Cc1ccc(-n2nc(-c3ccc(OC(F)(F)F)cc3)cc2N)cc1C,.,-9,2,27,.,.,
COc1ccc(OC)c(NC(=O)CSc2nnc(-c3cccnc3)s2)c1,-1,3,31,35,38,.,
CC(C)S(=O)(=O)c1csc(NC(=O)Nc2cc(Cl)ccc2Cl)c1Cl,.,2,3,86*,.,4,
O=C(Oc1cccc2cccnc12)c1ccco1,41,2,0,-3,23,.,
SMILES,G6PDH CS,Tb hexokinase,HKDC1 inhibitor,PfGluPho inh,Diaph inh CS,PfG6PD confirm,others
O=c1c2ccccc2sn1-c1cccc(Cl)c1,.,.,.,128*,.,104*,Diaph ctr 10uM=-11;Diaphorase 30uM=3
O=C(N/N=C/c1cccc([N+](=O)[O-])c1)C(=O)N1CCCCCC1,.,.,-1,80*,.,58*,Diaph ctr 10uM=60*;Diaphorase 30uM=47
Cc1ccc(C)c(Cn2nnc3c(=O)[nH]c(C4CCCN(C(=O)c5ccco5)C4)nc32)c1 (centres undefined),.,.,-2,-7,.,.,
Cc1ccc(Nc2cc(C)c3c(O)cccc3n2)cc1C,.,-13,14,125*,.,36,
Cc1ccc2nc(-c3cccc(S(=O)(=O)N(C)C)c3)cn2c1,6,-7,2,50,6,.,
CCOc1ccc(Br)cc1C(=O)N/N=C/c1ccccn1,.,.,-8,11,.,.,
COC(=O)c1ccc(CSc2nc3ccccc3[nH]2)o1,4,-3,0,9,7,.,
CC[n+]1c(C)sc2sc3ccccc3c21,.,5,.,.,.,.,
Nc1[nH]n(-c2ccccc2)c(=O)c1N=Nc1ccc2ncsc2c1,.,-28,-5,67*,.,19,
CC1=C(C(=O)N2CCCC(C(=O)c3cccc4ccccc34)C2)OCCO1 (centres undefined),9,-3,-2,8,15,.,
Cc1ccc(-c2nc3c(c(=O)c4ccccc4n3C)c(=O)n2-c2ccc(F)cc2)cc1,.,-13,4,-4,.,.,
O=C(CCCSCCCC(=O)NN=Cc1ccccc1)NN=Cc1ccccc1,.,.,0,59*,.,19,
O=c1c2cccc(Cl)c2nc2n1Cc1ccccc1-2,.,6,-4,78*,.,43,
N#Cc1c(N)n(-c2ccccc2)c(=O)c2cc([N+](=O)[O-])ccc12,10,-7,1,-2,20,.,
O=C(COC(=O)Cn1cnc2ccccc2c1=O)Nc1ccccc1Sc1ccc(Cl)cc1,-9,-3,8,71*,23,38,
Cc1cc(C(=O)O)ccc1-n1c(C)cc(/C=C(/C#N)C(=O)Nc2ccccc2)c1C,0,-24,-4,8,8,.,
CCCn1cc(S(=O)(=O)CC(=O)Nc2ccc(OC)cc2OC)c2ccccc21,19,4,17,67*,48,68*,Diaph ctr 10uM=42;Diaphorase 30uM=33
COC(=O)C1=C(N)c2c(F)cccc2C1(C#N)c1ccccc1 (centres undefined),1,-22,-3,18,6,.,
c1ccc(COn2nnc3ccccc32)c(COn2nnc3ccccc32)c1,-8,2,9,50,19,14,
Cc1ccc(NC(=O)CN2C(=O)NC(C)(C3CC3)C2=O)c(C)c1 (centres undefined),.,.,1,-9,.,.,
COc1cc(C(=S)N2CCCC2)cc(Cl)c1OCC(=O)Nc1ccc(C)cc1C,5,-5,-9,64*,22,-1,
COc1ccc(NC(=O)CSc2nnc(-c3cccs3)n2C)cc1OC,-3,-9,-5,-15,-3,.,
Cc1ccc2nc(/C(C#N)=C\c3ccc(N4CCOCC4)o3)[nH]c2c1,15,-13,11,25,36,.,
